Assay results: ChEMBL document CHEMBL4257459, “Synergistic antifungal effect of cyclized chalcone derivatives and fluconazole against Candida albicans” (2017)
Values after ≈ are worked out from the molar mass of the structure shown. Active and inactive are the calls of the source. The calls are words filed in the database; no cut-off is given here.

Experiments:
[1] = test system: Candida albicans; test: Antifungal activity against fluconazole resistant Candida albicans A171 by CLSI protocol based broth microdilution method; assay type: functional
Method in brief: (§1)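 Broth microdilution per CLSI M27-A3 against clinical C. albicans isolates. Strains sub-cultured at least twice on Tryptone Soya Agar, 37 °C, 48 h. Compounds dissolved in DMSO at 2000 μg mL–1 stock. Fluconazole positive control, plus culture, media and vehicle controls. Run in duplicate; MIC in μg mL–1.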

[2] = test system: Candida albicans; test: Antifungal activity against fluconazole susceptible Candida albicans 002B1 by CLSI protocol based broth microdilution method; assay type: functional
Method in brief: (§2)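 Clinical isolates and control strain subcultured at least twice on TSA, 37 °C, 48 h. MICs by CLSI M27-A3 broth microdilution; compounds dissolved in DMSO to 2000 μg mL–1 stock. Fluconazole positive control, culture, media and DMSO vehicle controls in each run. Duplicate experiments; MIC in μg mL–1.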

[3] = test system: Candida albicans; test: Antifungal activity against fluconazole susceptible Candida albicans 003gr by CLSI protocol based broth microdilution method; assay type: functional; method in brief: as §2
[4] = test system: Candida albicans; test: Antifungal activity against fluconazole resistant Candida albicans 167-1 by CLSI protocol based broth microdilution method; assay type: functional; method in brief: as §1
[5] = test system: Candida albicans; test: Antifungal activity against fluconazole susceptible Candida albicans 004B1 by CLSI protocol based broth microdilution method; assay type: functional; method in brief: as §2
[6] = test system: Candida albicans; test: Up regulation of ERG11 gene expression in fluconazole resistant Candida albicans A171 at 8 ug/ml after 2 hrs by qRT PCR analysis; assay type: functional, organism-based
Method in brief: (§3)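 Cells exposed 2 h to test agents at MIC. Total RNA isolated, cDNA synthesized, qPCR for ERG11 with ACT1 as endogenous control. Triplicate independent experiments, reported as mean ± standard deviation.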

[7] = test system: Candida albicans; test: Down regulation of ERG11 gene expression in fluconazole susceptible Candida albicans ATCC 90028 at 8 ug/ml after 2 hrs by qRT PCR analysis; assay type: functional, organism-based; method in brief: as §3
[8] = test system: Candida albicans; test: Inhibition of ergosterol biosynthesis in fluconazole resistant Candida albicans A171 at 8 ug/ml relative to control; assay type: functional
Method in brief: (§4)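 Total sterols quantified by alcoholic KOH extraction in cells grown in 50 ml TSB with compounds at MIC and ½ MIC; untreated and 8 μg mL–1 fluconazole controls. Spectral scan; ergosterol content from A281.5 and A230 absorbances, dilution factor and pellet weight, correcting for 24(28) DHE.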

[9] = test system: Candida albicans; test: Antifungal activity against Candida albicans ATCC 90028 by CLSI protocol based broth microdilution method; assay type: functional; method in brief: as §2
[10] = test system: Candida albicans; test: Antifungal activity against fluconazole resistant Candida albicans 167-2 by CLSI protocol based broth microdilution method; assay type: functional; method in brief: as §1
[11] = test system: Candida albicans; test: Antifungal activity against fluconazole susceptible Candida albicans 0079gr by CLSI protocol based broth microdilution method; assay type: functional; method in brief: as §2
[12] = test system: Candida albicans; test: Antifungal activity against fluconazole susceptible Candida albicans 004gr by CLSI protocol based broth microdilution method; assay type: functional; method in brief: as §2
[13] = test system: Candida albicans; test: Inhibition of ergosterol biosynthesis in fluconazole susceptible Candida albicans ATCC 90028 at 8 ug/ml relative to control; assay type: functional; method in brief: as §4
[14] = test system: Candida albicans; test: Antifungal activity against fluconazole susceptible Candida albicans 0072gr by CLSI protocol based broth microdilution method; assay type: functional; method in brief: as §2
[15] = test system: Candida albicans; test: Antifungal activity against fluconazole susceptible Candida albicans 004gr in presence of fluconazole by CLSI protocol based broth microdilution method; assay type: functional
[16] = test system: Candida albicans; test: Antifungal activity against fluconazole susceptible Candida albicans 002B1 in presence of fluconazole by CLSI protocol based broth microdilution method; assay type: functional
[17] = test system: Candida albicans; test: Antifungal activity against Candida albicans ATCC 90028 in presence of fluconazole by CLSI protocol based broth microdilution method; assay type: functional
[18] = test system: Candida albicans; test: Inhibition of ABC efflux pumps in fluconazole susceptible Candida albicans 004B1 assessed as reduction in energy-dependent rhodamine 6G efflux in presence of 0.1 M glucose after 25 mins by fluorescence assay relative to control
Method in brief: (§5)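 Cells grown in TSB at 37 °C for 8 h, washed, resuspended in glucose-free PBS at 1 × 10^8 cells. De-energized 45 min with 5 mM deoxyglucose plus 5 mM dinitrophenol. […] Washed, sampled 5–25 min, then 0.1 M glucose added. Absorbance 527 nm, R6G from standard curve.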

[19] = test system: Candida albicans; test: Inhibition of ergosterol biosynthesis in fluconazole resistant Candida albicans A171 at 0.5 to 1 times MIC relative to control; assay type: functional; method in brief: as §4
[20] = test system: Candida albicans; test: Antifungal activity against fluconazole resistant Candida albicans 167-2 in presence of fluconazole by CLSI protocol based broth microdilution method; assay type: functional
Method in brief: (§6)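 Checkerboard-style combination with fluconazole at a 1 : 1 ratio, over concentrations 2–4 fold below each agent's MIC alone, by CLSI broth microdilution. Fractional inhibitory concentration index calculated and interpreted as synergy (<0.5), additive (0.5–1), indifferent or antagonistic.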

[21] = test system: Candida albicans; test: Antifungal activity against fluconazole resistant Candida albicans 167-1 in presence of fluconazole by CLSI protocol based broth microdilution method; assay type: functional; method in brief: as §6
[22] = test system: Candida albicans; test: Antifungal activity against fluconazole susceptible Candida albicans 0079gr in presence of fluconazole by CLSI protocol based broth microdilution method; assay type: functional
[23] = test system: Candida albicans; test: Inhibition of ABC efflux pumps in fluconazole susceptible Candida albicans 003gr assessed as reduction in energy-dependent rhodamine 6G efflux in presence of 0.1 M glucose after 25 mins […] relative to control
[24] = test system: Candida albicans; test: Antifungal activity against fluconazole resistant Candida albicans A171 in presence of fluconazole by CLSI protocol based broth microdilution method; assay type: functional; method in brief: as §6
[25] = test system: Candida albicans; test: Down regulation of ERG11 gene expression in fluconazole resistant Candida albicans A171 at MIC after 2 hrs by qRT PCR analysis relative to control; assay type: functional; method in brief: as §3
[26] = test system: Candida albicans; test: Inhibition of ABC efflux pumps in fluconazole susceptible Candida albicans 002B1 assessed as reduction in energy-dependent rhodamine 6G efflux in presence of 0.1 M glucose after 25 mins […] relative to control
[27] = test system: Candida albicans; test: Inhibition of ABC efflux pumps in fluconazole resistant Candida albicans 167-2 assessed as reduction in energy-dependent rhodamine 6G efflux in presence of 0.1 M glucose after 25 mins […] relative to control
[28] = test system: Candida albicans; test: Inhibition of ABC efflux pumps in fluconazole resistant Candida albicans A171 assessed as reduction in energy-dependent rhodamine 6G efflux in presence of 0.1 M glucose after 25 mins by fluorescence assay relative to control; method in brief: as §5
[29] = test system: Candida albicans; test: Inhibition of ABC efflux pumps in fluconazole resistant Candida albicans 167-1 assessed as reduction in energy-dependent rhodamine 6G efflux in presence of 0.1 M glucose after 25 mins […] relative to control
[30] = test system: Candida albicans; test: Inhibition of ABC efflux pumps in fluconazole susceptible Candida albicans 0072gr assessed as reduction in energy-dependent rhodamine 6G efflux in presence of 0.1 M glucose after 25 mins […] relative to control
[31] = test system: Candida albicans; test: Antifungal activity against fluconazole susceptible Candida albicans 004B1 in presence of fluconazole by CLSI protocol based broth microdilution method; assay type: functional
[32] = test system: Candida albicans; test: Inhibition of ergosterol biosynthesis in fluconazole susceptible Candida albicans ATCC 90028 at 0.5 to 1 times MIC relative to control; assay type: functional
Method in brief: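 ATCC90028 grown in 50 ml TSB with MIC and ½ MIC of compound; untreated and 8 μg mL–1 fluconazole controls. Sterols extracted by alcoholic KOH method and spectrophotometrically scanned; ergosterol % calculated from A281.5 and A230 (E values 290 and 518) with dilution factor, per pellet weight.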

[33] = test system: Candida albicans; test: Down regulation of ERG11 gene expression in fluconazole susceptible Candida albicans ATCC 90028 at MIC after 2 hrs by qRT PCR analysis relative to control; assay type: functional
Method in brief: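 Cells exposed to compound at MIC for 2 h; total RNA isolated, cDNA synthesised, ERG11 measured by real-time qPCR with ACT1 as endogenous control. Triplicate independent experiments; mean ± standard deviation.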

[34] = test system: Candida albicans; test: Antifungal activity against fluconazole susceptible Candida albicans 003gr in presence of fluconazole by CLSI protocol based broth microdilution method; assay type: functional
[35] = test system: Candida albicans; test: Antifungal activity against fluconazole susceptible Candida albicans 0072gr in presence of fluconazole by CLSI protocol based broth microdilution method; assay type: functional
[36] = test system: Candida albicans; test: Inhibition of ABC efflux pumps in fluconazole susceptible Candida albicans 004gr assessed as reduction in energy-dependent rhodamine 6G efflux in presence of 0.1 M glucose after 25 mins by fluorescence assay relative to control; method in brief: as §5
[37] = test system: Candida albicans; test: Inhibition of ABC efflux pumps in fluconazole susceptible Candida albicans 0079gr assessed as reduction in energy-dependent rhodamine 6G efflux in presence of 0.1 M glucose after 25 mins by fluorescence assay relative to control; method in brief: as §5

`OC(Cn1cncn1)(Cn1cncn1)c1ccc(F)cc1F` [FLUCONAZOLE] was tested, and the MIC [1] was 125 to 500 µg/mL (≈ 408 to 1630 µM), the MIC [2] was 2 to 8 µg/mL (≈ 6.53 to 26.1 µM) and the MIC [3] was 2 to 8 µg/mL (≈ 6.53 to 26.1 µM). For the same molecule, the MIC [4] was 125 to 500 µg/mL (≈ 408 to 1630 µM), the MIC [5] was 2 to 8 µg/mL (≈ 6.53 to 26.1 µM) and the Activity [6] was “inactive”. For the same molecule, the inhibition [7] was “Active”, the inhibition at 8 µg/mL [8] was 11% and the MIC [9] was 2 to 8 µg/mL (≈ 6.53 to 26.1 µM). The MIC [10] was 125 to 500 µg/mL (≈ 408 to 1630 µM), the MIC [11] was 2 to 8 µg/mL (≈ 6.53 to 26.1 µM) and the MIC [12] was 2 to 8 µg/mL (≈ 6.53 to 26.1 µM). It also gave an inhibition at 8 µg/mL [13] of 100% and an MIC [14] of 2 to 8 µg/mL (≈ 6.53 to 26.1 µM).
In the case of `NC(=S)N1N=C(c2ccccc2)CC1c1ccc(C2CC(c3ccccc3)=NN2C(N)=S)cc1` (configuration not stated), the MIC [1] is reported as 125 to 500 µg/mL (≈ 258 to 1030 µM), the MIC [2] is reported as 8 to 125 µg/mL (≈ 16.5 to 258 µM) and the “fractional inhibitory concentration index (FICI)” value [15] is reported as 0.53 - 2.19. For the same molecule, the MIC [3] was 8 to 125 µg/mL (≈ 16.5 to 258 µM), the MIC [4] was 125 to 500 µg/mL (≈ 258 to 1030 µM) and the “fractional inhibitory concentration index (FICI)” value [16] was 0.53 - 2.19. The “fractional inhibitory concentration index (FICI)” value [17] was 0.53 - 2.19, the MIC [5] was 8 to 125 µg/mL (≈ 16.5 to 258 µM) and the inhibition [18] was less than 20%. For the same molecule, the “inhibition (INH)” value [19] was 49 - 94%, the “fractional inhibitory concentration index (FICI)” value [20] was 0.372 - 1.5 and the “fractional inhibitory concentration index (FICI)” value [21] was 0.372 - 1.5. The “fractional inhibitory concentration index (FICI)” value [22] was 0.53 - 2.19, the inhibition [23] was less than 20% and the MIC [9] was 8 to 125 µg/mL (≈ 16.5 to 258 µM). For the same molecule, the MIC [10] was 125 to 500 µg/mL (≈ 258 to 1030 µM), the “fractional inhibitory concentration index (FICI)” value [24] was 0.372 - 1.5 and the “fold change (FC)” value [25] was 1.25 - 10. It also gave an inhibition [26] of less than 20%, an MIC [11] of 8 to 125 µg/mL (≈ 16.5 to 258 µM) and an inhibition [27] of less than 20%. For the same molecule, the inhibition [28] was less than 20%, the inhibition [29] was less than 20% and the inhibition [30] was less than 20%. For the same molecule, the “fractional inhibitory concentration index (FICI)” value [31] was 0.53 - 2.19, the “inhibition (INH)” value [32] was 66 - 99% and the “fold change (FC)” value [33] was 1.5 - 13. The MIC [12] was 8 to 125 µg/mL (≈ 16.5 to 258 µM), the “fractional inhibitory concentration index (FICI)” value [34] was 0.53 - 2.19 and the “fractional inhibitory concentration index (FICI)” value [35] was 0.53 - 2.19. The inhibition [36] was less than 20%, the MIC [14] was 8 to 125 µg/mL (≈ 16.5 to 258 µM) and the inhibition [37] was less than 20%.
